Source: PubChem BioAssay
Rows were chosen to be rich in hits. Some 3.5% of all compounds tested hit in one or more screens of this group.
HIV Rev-RRE inh = HIV Rev-RRE protein-RNA interaction inhibition | AID 704 | P05866 | inhibition, % at 8 µM | Rev peptide-RRE RNA binding, FRET | hit rate 0.79% among 97,000;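 active = inhibition above the screen-wide mean plus 3 SD, cut at about 35% in these data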;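 note: 0% = median DMSO wells and 100% = median Neomycin B control wells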
Target sequence (P05866 whole entry, looked up): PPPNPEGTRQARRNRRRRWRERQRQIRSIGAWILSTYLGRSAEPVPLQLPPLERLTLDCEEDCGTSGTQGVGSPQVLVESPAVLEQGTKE
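System: Cy5-labelled duplex RRE RNA binding fluorescein-labelled HIV Rev peptide; Signal: fluorescein-to-Cy5 FRET, 480 nm excitation; Also added: labelled Rev peptide; Compound: one concentration, 8 µM nominal; Buffer or medium: HEPES pH 7.5 salt buffer with EDTA; Read-out: % inhibition of FRET ratio versus controls; Schedule: 5 min preincubation and 15 min binding, 25 °C.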
ERb coact inh = ER-beta (human) coactivator binding inhibition. inhibition, % at 25.6 µM. Q92731. TR-FRET ER-beta LBD / SRC1-Cy5 peptide binding; receptor agonist-loaded with 1 µM estradiol. hit rate 1.3% among 86,000. AID 633;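 active = compounds whose percent inhibition of the receptor-coactivator binding signal exceeds about 50% in the single-dose screen, limit read from the data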;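 note: 0% = receptor plus peptide wells without compound and 100% = peptide-only wells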
ERa coact inh = ER-alpha (human) coactivator binding inhibition. P03372. TR-FRET ER-alpha LBD / SRC-1 peptide, estradiol-bound. inhibition, % at 25.6 µM. hit rate 1.7% among 86,000. AID 629; in the data active = inhibition above about 50%;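 note: 0% = receptor plus peptide control and 100% = peptide only without receptor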
Target sequence (P03372 whole entry, looked up, the tested form may be a part): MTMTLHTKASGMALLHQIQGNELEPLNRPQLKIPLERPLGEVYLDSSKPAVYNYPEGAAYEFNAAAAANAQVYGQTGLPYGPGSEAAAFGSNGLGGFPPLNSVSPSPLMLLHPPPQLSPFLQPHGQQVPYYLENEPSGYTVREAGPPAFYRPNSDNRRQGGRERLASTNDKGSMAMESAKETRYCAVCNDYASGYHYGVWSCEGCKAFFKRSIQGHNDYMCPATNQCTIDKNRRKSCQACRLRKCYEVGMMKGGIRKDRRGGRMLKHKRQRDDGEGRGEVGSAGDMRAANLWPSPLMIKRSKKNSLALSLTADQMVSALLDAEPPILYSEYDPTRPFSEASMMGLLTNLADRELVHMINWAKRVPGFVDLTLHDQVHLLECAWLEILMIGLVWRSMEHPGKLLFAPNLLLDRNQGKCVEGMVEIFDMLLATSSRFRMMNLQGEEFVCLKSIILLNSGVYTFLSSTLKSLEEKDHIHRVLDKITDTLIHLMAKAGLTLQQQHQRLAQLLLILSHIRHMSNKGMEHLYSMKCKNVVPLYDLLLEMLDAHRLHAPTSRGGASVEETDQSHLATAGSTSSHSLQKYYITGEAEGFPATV
sEH inh = inhibitors of human soluble epoxide hydrolase; inhibition, % at 2 µM; P34913; AID 707; hit rate 0.34% among 91,000; recombinant human sEH enzymatic activity assay; in the data active = inhibition above about 80%
ERa SRC1 pot = ER-alpha (human) coactivator binding potentiation; TR-FRET ERalpha-LBD/SRC-Cy5 coactivator binding, 2 h; 100 = basal binding, no effect; coactivator binding (% of control), % at 25.6 µM; hit rate 1.3% among 86,000; AID 639; in the data active = activity above about 200%;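 note: binding measured in presence of low estradiol as agonist stimulus; 0% = peptide alone without receptor and 100% = receptor with peptide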
sEH activator = soluble epoxide hydrolase (human) activation; hit rate 0.04% among 91,000; activation, % at 2 µM; AID 717; purified human sEH enzymatic activity, activator screen; P34913; in the data active = activation above about 37%
Active calls of the source: *; x = no result shown; [ ] = another dose, or the depositor's remark.

SMILES	HIV Rev-RRE inh	ERb coact inh	ERa coact inh	sEH inh	ERa SRC1 pot	sEH activator
COc1ccc(/C=C2\SC(c3ccc(C)cc3)=NC2=O)cc1OC	112.8*[fluorescence artefact?]	x	x	-7.5	x	5.4
O=C(NCc1ccco1)C1Cc2ccccc2CN1S(=O)(=O)c1ccccc1F (configuration not stated)	1.6	40.2	48.7	5.5	201.9*[fluorescence artefact?]	-4.8
Cc1[nH]nc2c1C(c1ccccn1)N(c1ccc(Br)cc1)C2=O (configuration not stated)	1.1	-2.6	77.1*[fluorescence artefact?]	-6.1	103.2	4.1
COc1ccc(/C(O)=C/c2nc3ccccc3n(-c3ccccc3)c2=O)cc1	78.0*	9.8	9.7	2.6	120.5	0.3
Cc1nn(Cc2ccc(Cl)c(Cl)c2)c(C)c1NC(=O)c1cc(-c2ccc3c(c2)OCO3)on1	0.8	-20.4	35.8	-11.4	94.5	11.7
Cc1cc(NC(=O)c2c(F)cccc2Cl)n(-c2nc3ccccc3[nH]2)n1	13.2	51.8*	1.7	7.1	105.5	-5.8
CCOC(=O)CN(C(=O)CSc1nnc(CNc2ccc(F)cc2)n1CC)c1ccc(F)cc1	3.8	-7.7	-2.6	2.2	222.5*	-0.3
CCOC(=O)c1c(C)n(C)c2cc(Br)c(C)cc12	14.3	23.3	6.1	-7.9	151.1	6.9
Cc1ccc2oc(=O)c3cc(C(=O)N4CCN(C(=O)c5ccco5)CC4)sc3c2c1	x	-20.8	2.9	x	97.4	x
CCOCCCNC(=O)C1CCN(c2cc(C)nc3c(-c4ccc(OC)c(OC)c4)c(C)nn23)CC1	-2.0	-39.4	-9.7	50.0	116.9	-49.8
C=CCn1c(=O)c(C#N)cc2c(=O)n3ccccc3nc21	23.5	56.9*	55.5*	0.9	40.5	-1.4
Nc1ncc2c(n1)CC(c1ccco1)CC2=O (configuration not stated)	7.1	16.6	9.0	7.5	93.9	-9.3
CCOc1cc(NC(=O)c2cccs2)c(OCC)cc1NC(=O)c1ccco1	2.5	64.8*	7.7	-8.9	75.4	8.3
O=C(NCc1ccccc1)c1cnc(-c2ccccn2)nc1C(F)(F)F	-0.7	-4.1	14.7	10.9	114.4	-11.0
CC(=O)N(C(C)=O)c1c(C#N)c(C)n(-c2ccccc2)c1C(=O)c1ccccc1	-1.8	-4.5	67.7*	-25.0	93.5	23.8
O=C(Nc1ccc(-c2nc3cccnc3s2)cc1)c1ccco1	x	41.5	55.8*[fluorescence artefact?]	x	155.8	x
COc1ccc(C2c3c(oc4ccccc4c3=O)C(=O)N2c2ccccn2)cc1 (configuration not stated)	12.0	6.2	6.1	x	218.5*	x
COc1cccc2c3c(c(=O)[nH]c12)CCC(C)(C)O3	7.5	x	x	-9.6	x	12.2
CCC1(C)Cc2c(sc3nn[nH]c(=O)c23)CO1 (configuration not stated)	5.8	2.3	-4.0	-14.7	104.1	12.0
CN(CC(=O)Nc1ccc2c(c1)OCCO2)S(=O)(=O)c1ccc(Br)s1	3.9	1.7	-8.3	3.0	106.1	-1.6
CCCCCCCc1c(C)nc(N2CCOCC2)[nH]c1=O	2.4	-0.1	2.3	12.3	99.8	-16.0
CC(C)c1nc2sc3c(NCc4ccco4)ncnc3c2c2c1COC(C)(C)C2	6.6	41.3	53.8*[fluorescence artefact?]	7.0	138.1	-6.6
COc1ccc(C(=O)N2CCC(N3CCN(c4ccccc4)CC3)CC2)cc1OC	x	-4.4	-1.2	x	119.5	x
CC12CC3(C)CC(C)(C1)CC(C(=O)NC(=S)N1CCOCC1)(C2)C3	-6.7	x	x	-2.4	x	4.8
C=CCNC(=O)c1ccc(Cn2c(=S)[nH]c3cc4c(cc3c2=O)OCO4)cc1	-0.8	4.8	33.3	6.0	99.7	-7.1
SMILES	HIV Rev-RRE inh	ERb coact inh	ERa coact inh	sEH inh	ERa SRC1 pot	sEH activator
CCOC(=O)C1CCCN(C(=O)c2ccc(CNc3c(N4CCC(C)CC4)c(=O)c3=O)cc2)C1 (configuration not stated)	x	-9.5	-2.2	x	100.3	x
COc1cc(C(=O)N2CCN(S(=O)(=O)c3ccc(F)cc3)CC2)cc(OC)c1OC	-1.3	66.7*[fluorescence artefact?]	-5.1	-9.6	101.5	7.1
Cc1ccccc1Nc1nc(N)nc(CSc2nnnn2-c2ccccc2)n1	2.3	-1.6	7.4	x	101.2	x
CC1=C(C(=O)N(C)CCC#N)C2(CCCCC2)OC1=O	3.2	-8.7	-3.5	9.6	115.6	-9.1
CC(C)SC1=NC(C)(C)C=C(/C=C/c2ccc(Cl)cc2Cl)N1	-3.6	4.9	10.6	0.6	96.1	-0.5
COC(=O)C1=C(C)N(Cc2ccc(C)cc2)C(=O)/C1=C\c1ccc(O)c(OC)c1	2.9	x	x	-5.9	x	4.8
CCN1CCC(C(N)=O)CC1	3.2	51.0*	2.8	-1.4	105.0	2.8
CCCSc1nnc(NC(=O)c2sc3nc(-c4cccs4)ccc3c2N)s1	105.5*[fluorescence artefact?]	x	x	x	x	x
CCOc1cccc2cc(-c3cn4cc(C)ccc4n3)c(=O)oc12	-2.8	50.0*	81.1*	-1.4	126.0	2.4
Cc1ccccc1-n1c(SC/C(O)=C(\C#N)c2nc3ccccc3[nH]2)nnc1-c1ccncc1	x	54.2*	62.5*[fluorescence artefact?]	x	78.5	x
O=c1oc2c3c4c(cc2c(C(F)(F)F)c1CCN1CCOCC1)CCCN4CCC3	113.3*[fluorescence artefact?]	-4.6	-0.2	-6.5	98.7	5.9
Cc1ccccc1-n1nc2c(c1NC(=O)c1ccc(Br)o1)CSC2	-1.6	41.7	19.8	3.7	207.2*[fluorescence artefact?]	-2.3
COc1ccc(CNC(=O)CSc2nc3nc(C)cc(C)n3n2)cc1	6.7	14.6	-10.1	-18.5	148.9	19.2
CCOc1ccc2nc(NCCNC(=O)Nc3cccc(C)c3)c(C#N)cc2c1	18.7	10.6	51.1*[fluorescence artefact?]	8.0	121.0	-6.8
COc1ccccc1C(OC(=O)c1cccs1)C(=O)NCc1ccco1 (configuration not stated)	-1.0	15.3	29.6	0.4	108.0	-2.5
Clc1ccc(-n2ncc3c(NCC4CCCO4)ncnc32)cc1 (configuration not stated)	x	54.8*[fluorescence artefact?]	25.7	x	73.3	x
COc1ccc(-n2cnnc2SCC(=O)c2cc(C)n(Cc3cccs3)c2C)cc1	-4.1	25.3	20.7	9.9	248.1*[fluorescence artefact?]	-9.8
O=c1nc2s/c(=C\c3ccco3)c(=O)n2nc1Cc1ccc(F)cc1	-12.0	88.0*	95.8*[fluorescence artefact?]	2.3	3.8	-3.3
O=C(CSc1n[nH]c(-c2ccccc2)n1)c1ccc(O)c(O)c1	x	77.0*[fluorescence artefact?]	67.0*[fluorescence artefact?]	x	49.2	x
CN(C)c1ccc(C(=O)c2ccccc2)cc1	-0.4	-1.3	2.7	-0.1	95.0	-0.6
CCN(CC)C(=O)Sc1cccc2cccnc12	1.1	3.8	3.1	-3.7	115.5	3.2
COc1ccc(-c2nnc(SCC(=O)c3cccs3)o2)cc1	x	17.6	10.2	x	119.7	x
